Laboratory results published in PMC7993273 (Clinical and Translational Science, 2021).
Where “and” joins values, the source holds several entries; their conditions need not be identical. Identical values can stand only once.

Columns and labels:
[1] = type: in vivo, human; settings: 160 mg b.i.d.
In short: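 Final population PK model built from 4,925 plasma samples from 632 healthy volunteers and B-cell malignancy patients, on oral doses of 20–320 mg q.d. or b.i.d. Plasma levels were measured by validated HPLC-MS/MS (LLOQ 1 ng/mL). Steady-state AUCss, Cmax,ss and Cmin,ss were simulated for repeated 160 mg b.i.d. dosing, comparing 5th/95th-percentile covariate values against a median-covariate typical patient.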

[2] = cited from earlier work
Population PK model = type: in vivo, human
[3] = Exposure at the 480-mg dose in HVs, study BGB-3111-106; type: in vivo, human
[4] = oral, patients with B-cell malignancies

Structure (SMILES): C=CC(=O)N1CCC([C@@H]2CCNc3c(C(N)=O)c(-c4ccc(Oc5ccccc5)cc4)nn32)CC1 [zanubrutinib, Zanubrutinib]
- magnitude of effect of ALT on AUCss [1]: < 15%
- magnitude of effect of ALT on Cmax,ss [1]: < 10%
- magnitude of effect of ALT on Cmin,ss [1]: < 30%
- AUC ([1]; human, plasma, oral, 160 mg, total daily AUC, typical patient): 1890 ng·h/mL
- systemic accumulation after multiple-dose administration ([2]; 40 mg to 320 mg q.d. and 160 mg b.i.d.): limited systemic accumulation
- dose dependence of Cmax and AUC0–∞ ([2]; doses from 40 mg to 320 mg): dose‐proportional increase
- mean terminal elimination half-life (t 1/2) [2, 4]: 2 to 4 h
- median time to peak plasma concentration (Tmax) [2, 4]: 2 h
- Ka, final model estimate (95% CI) (Population PK model; absorption rate constant): 0.526 (0.525, 0.526) 1/hour
- D1, bootstrap estimate median (2.5–97.5 percentiles) (Population PK model; bootstrap of 1,000 datasets): 1.114 (0.974, 1.265) hour
- IIV D1, bootstrap estimate median (2.5–97.5 percentiles) (Population PK model; bootstrap of 1,000 datasets): 62.2 (51.9, 72.4)
- IIV Q/F, bootstrap estimate median (2.5–97.5 percentiles) (Population PK model; bootstrap of 1,000 datasets): 103 (83.9, 118)
- IIV Vc/F, bootstrap estimate median (2.5–97.5 percentiles) (Population PK model; bootstrap of 1,000 datasets): 39.2 (25.9, 57.8)
- IIV Vp/F, bootstrap estimate median (2.5–97.5 percentiles) (Population PK model; bootstrap of 1,000 datasets): 80.4 (58.9, 94.6)
- IOV D1, bootstrap estimate median (2.5–97.5 percentiles) (Population PK model; bootstrap of 1,000 datasets): 62.2 (51.9, 72.4)
- IOV Vc/F, bootstrap estimate median (2.5–97.5 percentiles) (Population PK model; bootstrap of 1,000 datasets): 65.9 (49.4, 76.8)
- Ka, bootstrap estimate median (2.5–97.5 percentiles) (Population PK model; bootstrap of 1,000 datasets): 0.524 (0.481, 0.591) 1/hour
- Q/F, bootstrap estimate median (2.5–97.5 percentiles) (Population PK model; bootstrap of 1,000 datasets): 25.6 (19.9, 32.3) L/hour
- Vc/F, bootstrap estimate median (2.5–97.5 percentiles) (Population PK model; bootstrap of 1,000 datasets): 115 (88.4, 151) L
- Vp/F, bootstrap estimate median (2.5–97.5 percentiles) (Population PK model; bootstrap of 1,000 datasets): 363 (274, 513) L
- CL/F (HV), bootstrap estimate median (2.5–97.5 percentiles) (Population PK model; bootstrap of 1,000 datasets, healthy volunteers): 119 (110, 127) L/hour
- CL/F (patient), bootstrap estimate median (2.5–97.5 percentiles) (Population PK model; bootstrap of 1,000 datasets, patient): 169 (162, 178) L/hour
- effect of co-administration with PPIs and other ARAs on the PKs (Population PK model; covariate analysis, patients in clinical studies): did not appear to significantly impact
- D1, final model estimate (95% CI) (Population PK model; duration of zero-order absorption into the depot compartment): 1.13 hour and 1.128 (1.125, 1.131) hour
- coefficient of variance of elimination t 1/2 (Population PK model; final population PK model): 40.0%
- CL/F (HV), final model estimate (95% CI) (Population PK model; healthy volunteers): 118 (107, 130) L/hour
- Q/F, final model estimate (95% CI) (Population PK model; human, in vivo): 26.5 L/hour and 26.5 (26.3, 26.7) L/hour
- Vc/F, final model estimate (95% CI) (Population PK model; human, in vivo): 112 L and 112 (111, 113) L
- Vp/F, final model estimate (95% CI) (Population PK model; human, in vivo): 345 L and 345 (343, 347) L
- half-life (Population PK model; human, plasma, oral): 3.44 h
- IIV D1, final model estimate (95% CI) (Population PK model; interindividual variability): 62.3 (57.1, 67.1)
- IIV Q/F, final model estimate (95% CI) (Population PK model; interindividual variability): 102 (97.8, 106)
- IIV Vc/F, final model estimate (95% CI) (Population PK model; interindividual variability): 37.1 (NA, 53.1)
- IIV Vp/F, final model estimate (95% CI) (Population PK model; interindividual variability): 86.4 (71.3, 99.3)
- IIV estimated for CL/F (Population PK model; interindividual variability): 36.7%
- IIV estimated for Vc/F (Population PK model; interindividual variability): 37.1%
- IOV Vc/F, final model estimate (95% CI) (Population PK model; interoccasion variability): 67.5 (66.8, 68.3)
- absorption rate constant (Population PK model; typical patient with ALT of 18 U/L): 0.526 hour^‐1
- CL/F (patient), final model estimate (95% CI) (Population PK model; typical patient with B-cell malignancy, ALT 18 U/L): 170 L/hour and 170 (169, 170) L/hour
- dose dependence of exposure at the 480-mg dose [3]: less than dose‐proportional increase in exposure
